This is an account of results in ChEMBL document CHEMBL1121685, “Development of new mitomycin C and porfiromycin analogues” (J Med Chem, 1981).

In general, T/C refers to the ratio of treated to control.

Structures are written as SMILES.

Series [1] deals with Mus musculus. Put plainly: Effect of compound on total white blood cell count in BDG1 male mice, after intraperitoneal administration at a dose of 51.2 mg/kg on day 5 (highest dose was twice the optimal dose). Type of series: functional. The method, boiled down: (§1)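 Single ip dose given on day 0 to BDG₁ male mice. Total white blood cell count measured on days 3, 5 and 7, expressed as % change from control. Highest dose was at the LD₅₀, or at twice the optimal dose where so footnoted. Significance reported at p ≤ 0.05 and p ≤ 0.01. D marks death of one or more mice.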

The test system of series [2] is Mus musculus. As to the kind of experiment: Antitumor activity against P-388 murine leukemia cells in CDF1 female mice after intraperitoneal administration at the specified optimal dose of 25.6 mg/kg. Type of series: functional.
Series [3] has as its system Mus musculus. As to the kind of experiment: Activity of compound dose of 0.5 mg/kg/day against Murine B-16 Melanocarcinoma in mice. Type of series: functional.
Series [4] concerns Mus musculus. As to the kind of experiment: Number of cured survivors, 45 days after administration of compound at a dose of 4 mg/kg/day in mice. Type of series: functional.
Series [5] relates to Mus musculus. As to the kind of experiment: Activity of compound dose of 4 mg/kg/day against Murine B-16 Melanocarcinoma in mice. Type of series: functional.
Series [6] deals with Mus musculus. Put plainly: Activity of compound dose of 1 mg/kg/day against Murine B-16 Melanocarcinoma in mice. Type of series: functional.
Series [7] concerns Mus musculus. As to the kind of experiment: Activity of compound dose of 2 mg/kg/day against Murine B-16 Melanocarcinoma in mice. Type of series: functional.
Series [8] concerns Mus musculus. As to the kind of experiment: Number of tumored survivors, 45 days after administration of compound at a dose of 16 mg/kg/day in mice. Type of series: functional.
In series [9] the test system is Mus musculus. Put plainly: Effect of compound on total white blood cell count in BDG1 male mice, after intraperitoneal administration at a dose of 25.6 mg/kg on day 7. Type of series: functional. In short, it runs like this:
(§2)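 Single ip dose given on day 0 to BDG1 male mice over a descending dose series. Total white blood cell count is expressed as % change from untreated control on days 3, 5 and 7. Significance is flagged at p ≤ 0.05 and p ≤ 0.01.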

Series [10] concerns Mus musculus. As to the kind of experiment: Effect of compound on total white blood cell count in BDG1 male mice, after intraperitoneal administration at a dose of 25.6 mg/kg on day 5. Type of series: functional. The method, boiled down:
as §2

Series [11] deals with Mus musculus. Put plainly: Activity of compound dose of 16 mg/kg/day against Murine B-16 Melanocarcinoma in mice. Type of series: functional.
The species entered for series [12] is Mus musculus. Put plainly: Half-wave potential produced by the compound at their optimal dose. Type of series: functional. Set-up: unit not given here.
A short description of series [13]: Therapeutic ratio is expressed as ratio of optimal dose and minimum effective dose. Type of series: ADME. The following applies: mouse; read-out: TR. The method, boiled down: (§3)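 10⁶ P-388 ascites cells implanted ip in CDF₁ female mice. Six mice per dose, 10 saline-injected controls, and a concurrent mitomycin C reference group. %T/C = median survival time of treated/control × 100. MED is the lowest dose giving %T/C > 125. Therapeutic ratio = optimal dose/MED.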

Series [14] concerns Mus musculus. Put plainly: Activity of compound dose of 8 mg/kg/day against Murine B-16 Melanocarcinoma in mice. Type of series: functional.
The subject of series [15] is Mus musculus. As to the kind of experiment: Number of cured survivors, 45 days after administration of compound at a dose of 16 mg/kg/day in mice. Type of series: functional.
Series [16] deals with Mus musculus. As to the kind of experiment: Effect of compound on total white blood cell count in BDG1 male mice, after intraperitoneal administration at a dose of 51.2 mg/kg on day 3 (highest dose was twice the optimal dose). Type of series: functional. The method, boiled down: as §1
Series [17] deals with Mus musculus. As to the kind of experiment: Minimum effective dose that show activity against P-388 murine leukemia cells in CDF1 female mice, after intraperitoneal administration (optimal dose is 25.6 mg/kg). Type of series: functional. The conditions noted are these: P388, ip, read-out: MED. In short, it runs like this: as §3
The species entered for series [18] is Mus musculus. As to the kind of experiment: Degree of leukopenia produced by compound is assessed form Percent change in white cells on days 5. Type of series: functional. In short, it runs like this:
(§4)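 BDG₁ male mice received a single ip dose on day 0. The dose series topped out at the LD₅₀ level, or at twice the optimal dose for some agents. Total white blood cell count was taken on days 3, 5 and 7 and expressed as % change from untreated controls. Significance was set at p ≤ 0.05 or p ≤ 0.01.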

In series [19] the test system is Mus musculus. As to the kind of experiment: Effect of compound on total white blood cell count in BDG1 male mice, after intraperitoneal administration at a dose of 25.6 mg/kg on day 3. Type of series: functional. The method, boiled down:
as §2

In series [20] the test system is Mus musculus. Put plainly: Effect of compound on total white blood cell count in BDG1 male mice, after intraperitoneal administration at a dose of 17 mg/kg on day 5. Type of series: functional. In short, it runs like this:
as §2

In series [21] the test system is Mus musculus. Put plainly: Effect of compound on total white blood cell count in BDG1 male mice, after intraperitoneal administration at a dose of 12.57 mg/kg on day 3. Type of series: functional. The method, boiled down:
as §4

Series [22] concerns Mus musculus. As to the kind of experiment: Effect of compound on total white blood cell count in BDG1 male mice, after intraperitoneal administration at a dose of 12.57 mg/kg on day 7. Type of series: functional. In short, it runs like this:
as §4

The subject of series [23] is Mus musculus. As to the kind of experiment: Effect of compound on total white blood cell count in BDG1 male mice, after intraperitoneal administration at a dose of 9.56 mg/kg on day 3. Type of series: functional. The method, boiled down:
as §1

For series [24], the system named is Mus musculus. Put plainly: Effect of compound on total white blood cell count in BDG1 male mice, after intraperitoneal administration at a dose of 17 mg/kg on day 3. Type of series: functional. The method, boiled down: as §2
Series [25] relates to Mus musculus. Put plainly: Effect of compound on total white blood cell count in BDG1 male mice, after intraperitoneal administration at a dose of 17 mg/kg on day 7. Type of series: functional. The method, boiled down:
as §2

The test system of series [26] is Mus musculus. Put plainly: Antitumor activity against P-388 murine leukemia cells in CDF1 female mice after intraperitoneal administration at the specified optimal dose of 12.8 mg/kg. Type of series: functional.
Series [27] concerns Mus musculus. Put plainly: Minimum effective dose that show activity against P-388 murine leukemia cells in CDF1 female mice, after intraperitoneal administration (optimal dose is 12.8 mg/kg). Type of series: functional. The conditions noted are these: P388, ip, read-out: MED. The method, boiled down: as §3
Series [28] relates to Mus musculus. As to the kind of experiment: Effect of compound on total white blood cell count in BDG1 male mice, after intraperitoneal administration at a dose of 12.57 mg/kg on day 5. Type of series: functional. The method, boiled down:
as §4

The subject of series [29] is Mus musculus. Put plainly: Effect of compound on total white blood cell count in BDG1 male mice, after intraperitoneal administration at a dose of 9.56 mg/kg on day 7. Type of series: functional. The method, boiled down: as §1
Series [30] relates to Mus musculus. As to the kind of experiment: Effect of compound on total white blood cell count in BDG1 male mice, after intraperitoneal administration at a dose of 9.56 mg/kg on day 5. Type of series: functional. The method, boiled down:
as §1

Consider `C=C(C)CNC1=C(C)C(=O)C2=C(C1=O)[C@H](COC(N)=O)C1(OC)[C@@H]3N[C@@H]3CN21` (some centres not stated), for which the Change in the series on Mus musculus [1] was -25%; with Mus musculus [9], -34%; in the series with Mus musculus [10], -68%; in the series with Mus musculus [16], -60%; in the series filed under Mus musculus [18] it was -59%; with Mus musculus [19] it was -60%. The T/C came out at 245% in the series on Mus musculus [2]; 122% in the series on Mus musculus [3]; 160% in the series with Mus musculus [5]; 131% in the series on Mus musculus [6]; 146% in the series on Mus musculus [7]; 226% in the series on Mus musculus [11]. The same compound returned a T/C with Mus musculus [14] of 186%. Besides, the results for the Survivors in the series with Mus musculus [4], with Mus musculus [8] and with Mus musculus [15] were 1, 1 and 3, respectively. In the series filed under Mus musculus [12], this compound returned an E1/2 of -0.41. In [13], the selectivity ratio came to 16. Moreover, the minimal effective dose in the series on Mus musculus [17] stood at 1.6 mg/kg.
Take `C#CCNC1=C(C)C(=O)C2=C(C1=O)[C@H](COC(N)=O)C1(OC)[C@@H]3N[C@@H]3CN21` (some centres not stated): the Change is -75% in the series on Mus musculus [20]; -68% in the series with Mus musculus [21]; -52% in the series with Mus musculus [22]; -59% with Mus musculus [23]; -80% in the series with Mus musculus [24]; -73% with Mus musculus [25]. Moreover, the values for the Change in the series with Mus musculus [28], in the series with Mus musculus [29] and in the series with Mus musculus [30] were -69%, -28% and -56%, respectively. In the series on Mus musculus [26], this compound gave a T/C of 358%. The E1/2 in the series filed under Mus musculus [12] is listed as -0.41. In addition, the selectivity ratio in series [13] was found to be 64. For the same compound, in the series with Mus musculus [27], the minimal effective dose came to 0.2 mg/kg.
